Laboratory results published in ChEMBL document CHEMBL5724801, “EUbOPEN Chemogenomics Library - Multiplex” (2024).
Where “and” joins values, the source holds several entries; their conditions need not be identical. Equal values may be shown once.

Test system: HEK-293T
Assay: Multiplex assay against HEK293T
Format: toxicity, cell-based
Conditions: human
In short: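 Phenotypes for tubulin, mitochondrial mass and membrane permeability are expressed as per cents of healthy-nucleus cells. Cells were stained live at seeding with Hoechst33342, BioTracker Green Microtubule Cytoskeleton Dye, MitoTracker Red and Annexin V Alexa Fluor 680, then imaged after compound addition on a CQ1 microscope at 37°C and 5% CO2. Machine-learning gating in CellPathfinder separated Hoechst high-intensity objects from normal cells, divided normal cells by nuclear state (healthy, pyknosed, fragmented) and divided pyknosed cells into mitotic or apoptotic.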

[1] = 12 h, 1 µM, compound concentration 1 uM
[2] = 12 h, 10 µM, compound concentration 10 uM
[3] = 24 h, 1 µM, compound concentration 1 uM
[4] = 24 h, 10 µM, compound concentration 10 uM
[5] = 48 h, 1 µM, compound concentration 1 uM
[6] = 48 h, 10 µM, compound concentration 10 uM

## COC[C@@H](c1ccc(C(F)(F)F)cc1)N1CCN(C2(C)CCN(C(=O)c3c(C)ncnc3C)CC2)C[C@@H]1C.O=C(O)/C=C\C(=O)O [VICRIVIROC MALEATE]
[1]
  Population Apoptotic (%): 46% and 45%
  Population Fragmented Nuclei (%): 7%
  Population Healthy Nuclei (%): 80%
  Population Hoechst High Intensity Objects (%): 9% and 5%
  Population Membrane Permeable-Phenotype (%): 0%
  Population Mitochondria Different-Phenotype (%): 47% and 51%
  Population Mitotic Cells (%): 53% and 54%
  Population Normal (%): 90% and 94%
  Population Pyknosed Nuclei (%): 12% and 11%
  Population Tubulin-Different-Phenotype (%): 27% and 17%
  Total Cell Count: 406 and 387
[2]
  Population Apoptotic (%): 44% and 62%
  Population Fragmented Nuclei (%): 6% and 5%
  Population Healthy Nuclei (%): 75% and 72%
  Population Hoechst High Intensity Objects (%): 8% and 16%
  Population Membrane Permeable-Phenotype (%): 0%
  Population Mitochondria Different-Phenotype (%): 63% and 78%
  Population Mitotic Cells (%): 55% and 37%
  Population Normal (%): 91% and 83%
  Population Pyknosed Nuclei (%): 18% and 21%
  Population Tubulin-Different-Phenotype (%): 57% and 51%
  Total Cell Count: 315 and 265
[3]
  Population Apoptotic (%): 30% and 31%
  Population Fragmented Nuclei (%): 9%
  Population Healthy Nuclei (%): 79% and 82%
  Population Hoechst High Intensity Objects (%): 6% and 5%
  Population Membrane Permeable-Phenotype (%): 0% and 1%
  Population Mitochondria Different-Phenotype (%): 24%
  Population Mitotic Cells (%): 69% and 68%
  Population Normal (%): 93% and 94%
  Population Pyknosed Nuclei (%): 10% and 8%
  Population Tubulin-Different-Phenotype (%): 21% and 11%
  Total Cell Count: 564 and 515
[4]
  Population Apoptotic (%): 34% and 60%
  Population Fragmented Nuclei (%): 6% and 10%
  Population Healthy Nuclei (%): 80% and 77%
  Population Hoechst High Intensity Objects (%): 6% and 16%
  Population Membrane Permeable-Phenotype (%): 0%
  Population Mitochondria Different-Phenotype (%): 53% and 70%
  Population Mitotic Cells (%): 66% and 39%
  Population Normal (%): 93% and 83%
  Population Pyknosed Nuclei (%): 13% and 12%
  Population Tubulin-Different-Phenotype (%): 49% and 39%
  Total Cell Count: 406 and 310
[5]
  Population Apoptotic (%): 21% and 34%
  Population Fragmented Nuclei (%): 11% and 13%
  Population Healthy Nuclei (%): 80% and 81%
  Population Hoechst High Intensity Objects (%): 2%
  Population Membrane Permeable-Phenotype (%): 1%
  Population Mitochondria Different-Phenotype (%): 13% and 11%
  Population Mitotic Cells (%): 78% and 65%
  Population Normal (%): 97%
  Population Pyknosed Nuclei (%): 7% and 5%
  Population Tubulin-Different-Phenotype (%): 12% and 8%
  Total Cell Count: 930 and 751
[6]
  Population Apoptotic (%): 38% and 53%
  Population Fragmented Nuclei (%): 12% and 14%
  Population Healthy Nuclei (%): 75% and 70%
  Population Hoechst High Intensity Objects (%): 4% and 11%
  Population Membrane Permeable-Phenotype (%): 0%
  Population Mitochondria Different-Phenotype (%): 49% and 50%
  Population Mitotic Cells (%): 61% and 46%
  Population Normal (%): 95% and 88%
  Population Pyknosed Nuclei (%): 11% and 15%
  Population Tubulin-Different-Phenotype (%): 35% and 38%
  Total Cell Count: 559 and 394

## O=C(NCCNCC(O)COc1ccc(O)cc1)N1CCOCC1.O=C(NCCNCC(O)COc1ccc(O)cc1)N1CCOCC1.O=C(O)/C=C/C(=O)O (configuration not stated) [XAMOTEROL FUMARATE]
[1]
  Population Apoptotic (%): 39% and 60%
  Population Fragmented Nuclei (%): 5%
  Population Healthy Nuclei (%): 79% and 76%
  Population Hoechst High Intensity Objects (%): 4% and 14%
  Population Membrane Permeable-Phenotype (%): 0%
  Population Mitochondria Different-Phenotype (%): 39% and 57%
  Population Mitotic Cells (%): 60% and 39%
  Population Normal (%): 95% and 85%
  Population Pyknosed Nuclei (%): 14% and 17%
  Population Tubulin-Different-Phenotype (%): 26% and 21%
  Total Cell Count: 339 and 271
[2]
  Population Apoptotic (%): 35% and 29%
  Population Fragmented Nuclei (%): 7% and 4%
  Population Healthy Nuclei (%): 83% and 86%
  Population Hoechst High Intensity Objects (%): 6% and 5%
  Population Membrane Permeable-Phenotype (%): 0%
  Population Mitochondria Different-Phenotype (%): 39% and 62%
  Population Mitotic Cells (%): 65% and 70%
  Population Normal (%): 93% and 94%
  Population Pyknosed Nuclei (%): 8% and 9%
  Population Tubulin-Different-Phenotype (%): 19% and 23%
  Total Cell Count: 499 and 406
[3]
  Population Apoptotic (%): 26% and 45%
  Population Fragmented Nuclei (%): 8% and 9%
  Population Healthy Nuclei (%): 78% and 80%
  Population Hoechst High Intensity Objects (%): 6% and 13%
  Population Membrane Permeable-Phenotype (%): 0%
  Population Mitochondria Different-Phenotype (%): 18% and 38%
  Population Mitotic Cells (%): 73% and 54%
  Population Normal (%): 93% and 86%
  Population Pyknosed Nuclei (%): 12% and 10%
  Population Tubulin-Different-Phenotype (%): 17% and 15%
  Total Cell Count: 475 and 366
[4]
  Population Apoptotic (%): 21% and 33%
  Population Fragmented Nuclei (%): 9% and 7%
  Population Healthy Nuclei (%): 79% and 85%
  Population Hoechst High Intensity Objects (%): 5% and 4%
  Population Membrane Permeable-Phenotype (%): 0%
  Population Mitochondria Different-Phenotype (%): 25% and 42%
  Population Mitotic Cells (%): 78% and 66%
  Population Normal (%): 94% and 95%
  Population Pyknosed Nuclei (%): 11% and 7%
  Population Tubulin-Different-Phenotype (%): 12% and 17%
  Total Cell Count: 632 and 542
[5]
  Population Apoptotic (%): 21% and 41%
  Population Fragmented Nuclei (%): 14% and 11%
  Population Healthy Nuclei (%): 77% and 81%
  Population Hoechst High Intensity Objects (%): 2% and 4%
  Population Membrane Permeable-Phenotype (%): 2% and 0%
  Population Mitochondria Different-Phenotype (%): 11% and 18%
  Population Mitotic Cells (%): 78% and 58%
  Population Normal (%): 97% and 95%
  Population Pyknosed Nuclei (%): 7% and 6%
  Population Tubulin-Different-Phenotype (%): 9% and 10%
  Total Cell Count: 918 and 526
[6]
  Population Apoptotic (%): 17% and 25%
  Population Fragmented Nuclei (%): 15% and 16%
  Population Healthy Nuclei (%): 79% and 77%
  Population Hoechst High Intensity Objects (%): 0% and 2%
  Population Membrane Permeable-Phenotype (%): 1% and 0%
  Population Mitochondria Different-Phenotype (%): 13% and 16%
  Population Mitotic Cells (%): 82% and 74%
  Population Normal (%): 99% and 97%
  Population Pyknosed Nuclei (%): 5%
  Population Tubulin-Different-Phenotype (%): 6% and 10%
  Total Cell Count: 1116 and 827
